Reference: ChEMBL document CHEMBL1131341, “Orally active antimalarial 3-substituted trioxanes: new synthetic methodology and biological evaluation” (J Med Chem, 1998)

What was measured:
Plasmodium falciparum = assay: In vitro antimalarial activity in chloroquine-sensitive Plasmodium falciparum NF54; type: functional, organism-based
Method in brief: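 IC50 (nM) was measured against cultured parasites in quadruplicate and derived from fitted dose-response curves with R² ≥0.989.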

Plasmodium berghei [1] = assay: Effective in vivo dose ED50 against Plasmodium berghei N after oral dose at 1,3,10 or 30 mg/kg/day, n=5; type: functional
Method in brief: (§1)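 Mice infected with chloroquine-sensitive P. berghei (N) were dosed daily for 4 days at 1, 3, 10 and 30 mg/kg, with five mice per dose regimen. The ED values were derived from these four dose levels.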

Plasmodium berghei [2] = assay: Effective in vivo dose ED90 against Plasmodium berghei N on oral administration; type: functional; method in brief: as §1
Plasmodium berghei [3] = assay: Effective in vivo dose ED50 against Plasmodium berghei N after subcutaneous dose at 1,3,10 or 30 mg/kg/day, n=5; type: functional; settings: sc; method in brief: as §1

Structure (SMILES)	IC50 (Plasmodium falciparum) [nM]	ED50 (Plasmodium berghei [1]) [mg/kg]	ED90 (Plasmodium berghei [2]) [µM/kg]	ED50 (Plasmodium berghei [3]) [mg/kg]
CO[C@@H]1O[C@]2(c3ccc(CO)cc3)CC[C@H]3CCCCC31OO2	78			
CO[C@@H]1O[C@]2(c3ccc(C(F)(F)F)cc3)CC[C@H]3CCCCC31OO2	39			
CO[C@H]1O[C@]2(c3ccc(COC(C)=O)cc3)CC[C@H]3CCCCC31OO2	20	14	22	2.8
CO[C@@H]1O[C@]2(c3ccccc3)CC[C@H]3CCCCC31OO2	110			
CO[C@H]1O[C@]2(c3ccc(F)cc3C)CC[C@H]3CCCC[C@@]31OO2	34			
CO[C@H]1O[C@]2(c3ccccc3)CC[C@H]3CCCCC31OO2	38			
COc1ccc([C@@]23CC[C@H]4CCCCC4(OO2)C(OC)O3)cc1 (some centres not stated)	> 2500			
CO[C@H]1O[C@]2(C)CC[C@H]3CCCCC31OO2	960			
C[C@@H]1CC[C@H]2[C@@H](C)C(=O)O[C@@H]3O[C@@]4(C)CC[C@@H]1[C@]32OO4 [ARTEMISININ]	9.2	8.5		3
COCc1ccc([C@@]23CC[C@H]4CCCCC4(OO2)[C@H](OC)O3)cc1	39			
CO[C@@H]1O[C@]2(c3ccc(COC(C)=O)cc3)CC[C@H]3CCCCC31OO2	44			
CO[C@@H]1O[C@]2(c3ccc(-c4ccccc4)cc3)CC[C@H]3CCCCC31OO2	76			
COC(=O)OCc1ccc([C@@]23CC[C@H]4CCCCC4(OO2)[C@H](OC)O3)cc1	79			
CO[C@H]1O[C@]2(CCC(F)(F)F)CC[C@H]3CCCCC31OO2	84			
CO[C@@H]1O[C@]2(c3ccc(Cl)cc3)CC[C@H]3CCCCC31OO2	49			
CO[C@H]1O[C@]2(c3ccc(C(F)(F)F)cc3)CC[C@H]3CCCCC31OO2	53			

Structure (SMILES)	IC50 (Plasmodium falciparum) [nM]	ED50 (Plasmodium berghei [1]) [mg/kg]	ED90 (Plasmodium berghei [2]) [µM/kg]	ED50 (Plasmodium berghei [3]) [mg/kg]
CO[C@H]1O[C@]2(c3ccc(-c4ccccc4)cc3)CC[C@H]3CCCCC31OO2	68			
COCc1ccc([C@@]23CC[C@H]4CCCCC4(OO2)[C@@H](OC)O3)cc1	51			
CO[C@H]1O[C@]2(c3ccc(CO)cc3)CC[C@H]3CCCCC31OO2	15	5.5	12	3.4
CO[C@H]1O[C@]2(CF)CC[C@H]3CCCCC31OO2	160			
CO[C@@H]1O[C@]2(c3ccc(F)cc3C)CC[C@H]3CCCC[C@@]31OO2	99			
CO[C@@H]1O[C@]2(c3ccc(COCc4ccc(F)cc4)cc3)CC[C@H]3CCCCC31OO2	42			
CO[C@H]1O[C@]2(c3cccc4ccccc34)CC[C@H]3CCCCC31OO2	44			
CO[C@H]1O[C@]2(c3ccc(F)cc3)CC[C@H]3CCCCC31OO2	30	10	23	6.8
CO[C@@H]1O[C@]2(c3ccco3)CC[C@H]3CCCCC31OO2	600			
CO[C@@H]1O[C@]2(c3ccc(F)cc3)CC[C@H]3CCCCC31OO2	65			
CO[C@@H]1O[C@]2(CF)CC[C@H]3CCCCC31OO2	320			
CO[C@H]1O[C@]2(c3ccc(COCc4ccc(F)cc4)cc3)CC[C@H]3CCCCC31OO2	23	3.8	6.8	3.5
CO[C@@H]1O[C@]2(c3cccc4ccccc34)CC[C@H]3CCCCC31OO2	170			
CCN(CC)CCCC(C)Nc1ccnc2cc(Cl)ccc12 (configuration not stated) [CHLOROQUINE]		1.2		1
CO[C@H]1O[C@]2(c3ccc(Cl)cc3)CC[C@H]3CCCCC31OO2	55			
CO[C@@H]1O[C@@]2(c3ccccc3)OOC13CCCC[C@@H]3CC2C (some centres not stated)	21			
